Results on 2 molecules are retold here after ChEMBL document CHEMBL3526062, “Role of human UDP-glucuronosyltransferases in the biotransformation of the triazoloacridinone and imidazoacridinone antitumor agents C-1305 and C-1311: highly selective substrates for UGT1A10” (Drug Metab Dispos, 2012).

Each structure is given as a SMILES string. pKi: −log10 of the molar value.

Data set [1] can be described thus: Drug metabolism in human colon microsomes assessed as glucuronidation activity at 0.1 mM for 60 mins in presence of 3 mM UDP-GlcUA. It is filed as ADME, microsome. The settings on record: 1 h, 100 µM. In short, it runs like this:
(§1)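 Microsomes from single donors (20 μg protein) incubated with 0.1 mM substrate and 3 mM UDP-GlcUA for 60 min at 37°C in Tris-HCl pH 7.4 buffer with 5 mM MgCl2, 5 mM saccharolactone and 2% DMSO. Glucuronide measured by HPLC; donor data summarized as box-and-whisker plots.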

A short description of data set [2]: Drug metabolism in human jejunum microsomes assessed as glucuronidation activity at 0.1 mM for 60 mins in presence of 3 mM UDP-GlcUA. Format: ADME. The settings on record: 1 h, 100 µM. In short, it runs like this:
as §1

For data set [3], the target named is T1, UDP-glucuronosyltransferase 1A9 (Homo sapiens, UniProt O60656).
T1 sequence (O60656 whole entry): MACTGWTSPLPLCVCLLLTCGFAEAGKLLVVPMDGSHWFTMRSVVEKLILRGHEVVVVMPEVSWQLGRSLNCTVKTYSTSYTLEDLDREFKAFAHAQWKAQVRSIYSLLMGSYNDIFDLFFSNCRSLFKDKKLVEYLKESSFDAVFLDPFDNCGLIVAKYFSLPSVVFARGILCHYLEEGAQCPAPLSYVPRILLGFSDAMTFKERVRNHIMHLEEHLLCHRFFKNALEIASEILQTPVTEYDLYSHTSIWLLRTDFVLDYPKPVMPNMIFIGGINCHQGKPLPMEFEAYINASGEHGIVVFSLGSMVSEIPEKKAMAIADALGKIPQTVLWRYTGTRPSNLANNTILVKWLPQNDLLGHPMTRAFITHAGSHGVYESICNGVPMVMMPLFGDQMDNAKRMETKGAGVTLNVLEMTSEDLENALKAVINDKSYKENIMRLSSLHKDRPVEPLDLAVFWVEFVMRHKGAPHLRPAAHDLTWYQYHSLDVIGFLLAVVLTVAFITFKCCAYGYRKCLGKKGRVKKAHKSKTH
Nature of the data set: Inhibition of human recombinant UGT1A9 activity expressed in baculovirus-infected Sf9 cells. It is filed as ADME.

Data set [4] can be described thus: Drug metabolism in human intestinal microsomes assessed as glucuronidation after 60 mins by Michaelis-Menten equation in presence of 3 mM UDP-GlcUA. Format: ADME, Intestine, Microsome. In short, it runs like this: (§2)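 Recombinant UGT membrane protein (5 μg; His-tagged UGT1A levels normalized by anti-His Western blot) or single-donor microsomes (20 μg) incubated with substrate 5–1000 μM and 3 mM UDP-GlcUA in […] pH 7.4, 5 mM MgCl2, 5 mM saccharolactone, 2% DMSO, 60 min, 37°C. Ethanol stop, centrifuged, HPLC-UV. Initial velocities fitted to Michaelis-Menten, Hill or substrate-inhibition models; three determinations.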

For another data set, the system named is Liver microsome. Nature of the data set: Drug metabolism in human liver microsomes assessed as glucuronidation activity at 0.2 mM for 60 mins by ESI-MS analysis in presence of 3 mM UDP-GlcUA. It is filed as ADME. The settings on record: 1 h, 200 µM. In short, it runs like this:
(§3)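 Single-donor liver or intestinal microsomes (20 μg total protein) incubated with 0.2 mM substrate and 3 mM UDP-GlcUA for 60 min at 37°C in Tris-HCl pH 7.4, MgCl2, saccharolactone, 2% DMSO. Ethanol stop, centrifuged, HPLC analysis; triplicates.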

The target of data set [5] is T2, UDP-glucuronosyltransferase 1A8 (Homo sapiens, UniProt Q9HAW9).
T2 sequence (Q9HAW9 whole entry): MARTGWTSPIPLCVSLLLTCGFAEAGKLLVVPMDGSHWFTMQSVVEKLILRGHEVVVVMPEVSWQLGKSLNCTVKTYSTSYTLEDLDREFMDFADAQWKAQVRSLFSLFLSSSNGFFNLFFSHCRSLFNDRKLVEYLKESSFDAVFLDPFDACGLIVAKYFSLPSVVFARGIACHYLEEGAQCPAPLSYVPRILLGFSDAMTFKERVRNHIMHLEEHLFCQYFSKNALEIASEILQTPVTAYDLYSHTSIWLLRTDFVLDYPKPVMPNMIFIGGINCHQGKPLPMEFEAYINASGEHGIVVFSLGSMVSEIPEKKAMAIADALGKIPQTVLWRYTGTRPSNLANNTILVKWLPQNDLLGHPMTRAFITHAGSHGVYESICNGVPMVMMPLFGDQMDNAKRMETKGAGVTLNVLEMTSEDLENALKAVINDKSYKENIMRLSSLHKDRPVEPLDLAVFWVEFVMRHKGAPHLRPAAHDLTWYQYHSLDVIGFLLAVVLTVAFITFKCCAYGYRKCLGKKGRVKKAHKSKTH
Briefly: Activity of human recombinant UGT1A8 expressed in baculovirus-infected Sf9 cells assessed as glucuronidation activity per mg of protein at 100 to 200 uM after 60 mins in presence of 3 mM UDP-GlcUA. Format: ADME. The settings on record: sf9, 1 h. In short, it runs like this: (§4)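 Screening: 5 μg recombinant UGT protein (His-tag levels normalized) in Tris-HCl pH 7.4, 5 mM MgCl2, 5 mM saccharolactone, 2% DMSO to permeabilize membranes. Substrate at 100 or 200 μM, added in water. Started with 3 mM UDP-GlcUA, 60 min at 37°C, stopped with ethanol, then centrifuged. Glucuronide quantified by reversed-phase C18 HPLC against the substrate response; triplicates.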

Data set [6] concerns the target T3, UDP-glucuronosyltransferase 1A3 (Homo sapiens, UniProt P35503).
T3 sequence (P35503 whole entry): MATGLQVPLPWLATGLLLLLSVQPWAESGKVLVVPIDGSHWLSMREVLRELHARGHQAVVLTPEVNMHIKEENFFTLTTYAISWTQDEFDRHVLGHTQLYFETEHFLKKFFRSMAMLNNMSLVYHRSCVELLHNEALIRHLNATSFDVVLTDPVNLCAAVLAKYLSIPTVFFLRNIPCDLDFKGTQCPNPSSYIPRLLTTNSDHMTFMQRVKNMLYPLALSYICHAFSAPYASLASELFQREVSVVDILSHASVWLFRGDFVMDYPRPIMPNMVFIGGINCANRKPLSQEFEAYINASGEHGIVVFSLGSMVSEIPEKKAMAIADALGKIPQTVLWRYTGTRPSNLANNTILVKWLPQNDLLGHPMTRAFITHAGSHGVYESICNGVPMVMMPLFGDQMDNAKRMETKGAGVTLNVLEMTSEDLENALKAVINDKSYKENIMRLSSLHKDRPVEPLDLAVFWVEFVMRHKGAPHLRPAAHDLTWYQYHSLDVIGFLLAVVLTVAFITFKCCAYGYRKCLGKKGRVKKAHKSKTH
Briefly: Activity of human recombinant UGT1A3 expressed in baculovirus-infected Sf9 cells assessed as glucuronidation activity per mg of protein at 100 to 200 uM after 60 mins in presence of 3 mM UDP-GlcUA. The settings on record: sf9, 1 h. It is filed as ADME. In short, it runs like this: as §4

Data set [7] is described as follows: Drug metabolism in human intestinal microsomes assessed as glucuronidation activity at 0.2 mM for 60 mins by ESI-MS analysis in presence of 3 mM UDP-GlcUA. The settings on record: 1 h, 200 µM. It is filed as ADME, Intestine, Microsome. In short, it runs like this:
as §3

Data set [8] can be described thus: Drug metabolism in human ileum microsomes assessed as glucuronidation activity at 0.1 mM for 60 mins in presence of 3 mM UDP-GlcUA. It is filed as ADME. The settings on record: 1 h, 100 µM. In short, it runs like this:
as §1

The nature of data set [9]: Drug metabolism in human small intestine microsomes assessed as glucuronidation activity at 0.1 mM for 60 mins in presence of 3 mM UDP-GlcUA. Format: ADME. The settings on record: 1 h, 100 µM. In short, it runs like this: as §1
The nature of data set [10]: Drug metabolism in human intestinal microsomes assessed as glucuronidation per mg of protein after 60 mins by Michaelis-Menten equation in presence of 3 mM UDP-GlcUA. It is filed as ADME, Intestine, Microsome. The settings on record: 1 h. In short, it runs like this: as §2

For `CCN(CC)CCNc1ccc2ncn3c4ccc(O)cc4c(=O)c1c23` [C-1311], the Drug metabolism entry in data set [1] is “metabolite_detected”; in [2] it was “metabolite_detected”; with Liver microsome, “metabolite_detected”; in data set [5], 0.2 nmol/min/mg; in data set [6], less than 0.1 nmol/min/mg; in data set [7], “metabolite_detected”. Also, the Drug metabolism entry in [8] and in [9] was “metabolite_detected” each time. Also, the negative logarithm of the Ki (pKi) in [3] is 3.02. For the same molecule, the Km at 1 h in [4] worked out at 159 µM. Besides, in data set [10], the Vmax turned out to be 0.823 nmol/min/mg.
On to `CN(C)CCCNc1ccc2nnn3c4ccc(O)cc4c(=O)c1c23`, for which the Drug metabolism result in data set [1] is “metabolite_detected”; in data set [2], “metabolite_detected”; in the data set with Liver microsome, “metabolite_detected”; in data set [5], 0.2 nmol/min/mg; in data set [6] it was less than 0.1 nmol/min/mg; in [7], “metabolite_detected”. Also, the Drug metabolism entry in [8] and in [9] was “metabolite_detected” each time. Further, in data set [3], the negative logarithm of the Ki (pKi) was 2.78. In [4], the Km at 1 h came to 76.9 µM. Also, the maximum rate (Vmax) in data set [10] amounted to 0.413 nmol/min/mg.
